In the RNAGym collection of RNA variant scans (doi:10.1126/science.aae0568):
Variants at the floor of the assay were thinned out.

B1: tRNA (parent)
chain: GUUCCGUUGGCGUAAUGGUAACGCGUCUCCCUCCUAAGGAGAAGACUGCGGGUUCGAGUCCCGUACGGAACG

Variants of: B1
Test: yeast fitness relative to wild type (ratio to wild type); higher = fitter; tRNA-Arg(CCU), competitive growth, 37 C, YPD
Outline: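 Variants of the tRNA-Arg(CCU) gene, chemically synthesised with a 3% per-site mutation rate at 69 sites, were placed at the native genomic locus in Saccharomyces cerevisiae. The pooled strains were competed in YPD at 37°C for 24 hours in six parallel replicates. Gene amplicons from the start population and from each end population were read by 100-nucleotide paired-end sequencing. Darwinian fitness relative to wild type came from changes in genotype frequencies; genotypes needed ≥ 100 starting reads, and estimates < 0.5 were set to 0.5.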

Row | Variant | yeast fitness
1 | G6C G50A A70U | 0.633
2 | C5U U32C G39A C60U C61G G68C | ≤ 0.5
3 | C4U A15U C66U | 0.649
4 | U28C A36C G67C | 0.539
5 | C5A G9C A36U U54A C55U | ≤ 0.5
6 | U35C A43C C55G A65U | ≤ 0.5
7 | U7G U19A C30G C33U C61G | ≤ 0.5
8 | G41C C55A A69U | ≤ 0.5
9 | G10A C46G A65C | 0.597
10 | U19C C62G | 0.832
11 | U8A C22G C55G | 0.651
12 | G10C C22U U26A C49U A65U | ≤ 0.5
13 | A36G U64C C66U | 0.768
14 | U19A C49G U59C C60G C62G | ≤ 0.5
15 | U2A U3A G51A C61G | 0.513
16 | G12C G48C A70U | 0.539
17 | A37U A57U A65C G68A | 0.561
18 | C5U G6A A40C C46A | 0.578
19 | G10C C62A | 0.515
20 | C4G C27G | 0.816
21 | C4A G10A | 0.819
22 | C27G G38C U64A | ≤ 0.5
23 | G39A C46A A65U | 0.581
24 | A20G U28A C30G U59C | ≤ 0.5

Row | Variant | yeast fitness
25 | C11A U47G U64C | 0.531
26 | C5A U7A A21G C61G C66G | ≤ 0.5
27 | C4A C11U C29G U32A G52A | 0.596
28 | C27A U32A C61G U64C | ≤ 0.5
29 | U3G A15G C24G G50A C55U | 0.613
30 | U19C A20U C27G G52C | ≤ 0.5
31 | A14G G17A A57C | ≤ 0.5
32 | C22G C31U G39A | 0.636
33 | C30G G51C G56U | 0.628
34 | G50A U53A C61U | 0.532
35 | G9C U28A A40C U47C G52A | ≤ 0.5
36 | G6A G9C A14G | ≤ 0.5
37 | C5G C30G C61G | ≤ 0.5
38 | C49U A57U U59C | 0.536
39 | C11U A15U C22U G67A | ≤ 0.5
40 | C11G A14G G23A C46A G68U | ≤ 0.5
41 | G6A G17C G18C A45G G58A | ≤ 0.5
42 | U2C C27U A43G G56A | ≤ 0.5
43 | U2C U16A G38C G63A | 0.552
44 | G12A C22G | 1
45 | C29G A37U U59C C66G | 0.687
46 | C5G U13A A65G | 0.603
47 | A20C C30A C55A | 0.571
48 | G10A G38A A45G A70G | ≤ 0.5

Row | Variant | yeast fitness
49 | U28A U35C A37C U64A G67A | ≤ 0.5
50 | C4A U7A A20U C27G C29U C62G | 0.549
51 | A20C C30G C60G | ≤ 0.5
52 | U2G G9C A65C | 0.548
53 | C4A G56A | 0.88
54 | U13A C22U A37G | 0.533
55 | G58C C60A A65C | ≤ 0.5
56 | G23A G25C G51A | 0.661
57 | A21C C24G A37U C55U | ≤ 0.5
58 | G9C U19A A20G C29U A37U C62U G67A A70C | ≤ 0.5
59 | C22G G50C C55G | ≤ 0.5
60 | U26G C46A A65G | 0.682
61 | G18A U59C A69G | ≤ 0.5
62 | A65G A70U | 0.943
63 | U19G A43C U53C C55G G67C A69C | ≤ 0.5
64 | G9C U16G C29A | ≤ 0.5
65 | U13A G23C C49A U64G | ≤ 0.5
66 | C4U C11U C33U | 0.575
67 | C11A C29U C33U U54C | ≤ 0.5
68 | G25C C49U G51A | 0.568
69 | G10U G17A C24A C66G | 0.595
70 | C4G G17A C55G A70U | ≤ 0.5
71 | A21C U28A G50A | ≤ 0.5
72 | C4U A42C G58A | 0.567

Row | Variant | yeast fitness
73 | U59A A69U | 0.817
74 | U19A A40G | 0.75
75 | C27A G50C C62G C66U | 0.606
76 | G18U C31U G63A | 0.527
77 | U19A G67C | 0.74
78 | C31U C46G | 0.972
79 | A20G C61A | 0.706
80 | A15G U19A A69U | 0.729
81 | G10A U35A G63C | ≤ 0.5
82 | C22A C31G A37G G38C A43G G58C | 0.532
83 | U26A A42C C49U C60G U64C C66A | ≤ 0.5
84 | C22U U32G C34U A40G G58A C66U | ≤ 0.5
85 | C24A C61A G67A | ≤ 0.5
86 | G12A A14G C24G C31U C55A | ≤ 0.5
87 | C11U U35C A36U C46U G51A | ≤ 0.5
88 | C31G U54A | 0.655
89 | U7A U8C G9A C33U | ≤ 0.5
90 | G6A C31U G51A | 0.599
91 | G10C U32C | 0.73
92 | U16C C22U C24U C29U C49U C60U | ≤ 0.5
93 | U28C A42C A43C C55G A57G | ≤ 0.5
94 | A21G A40C C55A | ≤ 0.5
95 | C24A C31U | 0.754
96 | G25A A45U C62A | 0.54

Row | Variant | yeast fitness
97 | C30G A36C | 0.561
98 | U2G G9C A15G | ≤ 0.5
99 | G23A C46A G58A | 0.566
100 | G23C U28A A65G | ≤ 0.5
101 | G17A U19A G23A C31U C34A G48C C62U | ≤ 0.5
102 | U19C U28C G48C A70C | ≤ 0.5
103 | U2A U19G A20U U64C | ≤ 0.5
104 | G6U G18C C49G | ≤ 0.5
105 | C29G U35A A42U | ≤ 0.5
106 | G9A G63C | 0.872
107 | U7A C27U C29U | ≤ 0.5
108 | U16G C61U | 0.75
109 | U8A C29A U54C | ≤ 0.5
110 | G48C C62U | 0.899
111 | A20U G25A A69U | 0.838
112 | U13C U53A | 0.674
113 | G9A U26A G56A G67A | ≤ 0.5
114 | C46U C60A A69U | 0.57
115 | C33A G39C G41C G44C A69C | 0.577
116 | A20G A37C | 0.929
117 | C11U A36G C46U | 0.77
118 | G6A A42C A70G | ≤ 0.5
119 | C27U G38C G39A A43C C60G A65C | ≤ 0.5
120 | C11A U19A C29A U32A G48C C55G | ≤ 0.5

Row | Variant | yeast fitness
121 | U3C U7G G38C | ≤ 0.5
122 | C29G U35A G58C | ≤ 0.5
123 | C5A G58C A70C | 0.644
124 | U2A U8A C33U A43U | ≤ 0.5
125 | A15C C31A C34A | ≤ 0.5
126 | U13A C24A A45U G50A G56A | ≤ 0.5
127 | C5U G50A C66U | 0.637
128 | C22A A37C A65G | 0.691
129 | A20U C34A C62U | 0.542
130 | U7C A70U | 0.692
131 | G10C A37G C49U G52A C55G C66A | ≤ 0.5
132 | A14G U32G U35G A36C C61G A70G | ≤ 0.5
133 | U47G U59A | 0.543
134 | U8C U16C A21C C49A G58A C66U G68A | ≤ 0.5
135 | U3C C30G A43C | 0.548
136 | A42U C61U C62U | 0.612
137 | C5G G23C C31G C60A A70U | ≤ 0.5
138 | U26C A42U | 1.01
139 | A14U G17A G23C C29U C34G A43G A45C U54G | ≤ 0.5
140 | C5G A14C G23C G38A G58C G63A A70G | ≤ 0.5
141 | C5U A14C A15U G17A U26C A42U A45C | 0.508
142 | C46U U54C G58C G67A | ≤ 0.5
143 | A42U G52A C62U | 0.754
144 | C4U C11A A37C | 0.569

Row | Variant | yeast fitness
145 | G10C A45U | 0.778
146 | C5G A15C A21U C24U A57G G67U | ≤ 0.5
147 | U2C G10C A40C G52C G67A | ≤ 0.5
148 | U3G C5G C11U C29U U32C | ≤ 0.5
149 | U13C C27G A36G U54G | ≤ 0.5
150 | G25A C31U G38C G48A | 0.651
151 | G39A U47C | 1
152 | C5U A37G A43C G63C | ≤ 0.5
153 | U2A C4A U13C C31A C49G A57G | ≤ 0.5
154 | U2G A45U G67C | ≤ 0.5
155 | C31G G51A G68C | 0.545
156 | C29U C31G G38A G51A G58C | ≤ 0.5
157 | C4U G9A G67A | 0.598
158 | U3G U8C A43C | ≤ 0.5
159 | G23C G48A U64A A65U | ≤ 0.5
160 | A20U C22G A40G | 0.745
161 | C5G A14U C33G A43U U54C | ≤ 0.5
162 | U13C A20G C46U U47A | ≤ 0.5
163 | U7G G48A C62U | 0.628
164 | U19C A36U A70U | ≤ 0.5
165 | C11U A21U A43C G68C | ≤ 0.5
166 | U13A A36G G56A | 0.679
167 | U19C C31U C33G G41A C49G U54C | ≤ 0.5
